The results in this text go back to ChEMBL document CHEMBL3286371, “wALADin benzimidazoles differentially modulate the function of porphobilinogen synthase orthologs” (J Med Chem, 2014).

Structures are written as SMILES. Activity calls are given as the source filed them. No cut-off for these calls is given here.

Assay [1] addresses Delta-aminolevulinic acid dehydratase (Pseudomonas aeruginosa (strain ATCC 15692 / PAO1 / 1C / PRS 101 / LMG12228)) (UniProt Q59643). Put plainly: Inhibition of Pseudomonas aeruginosa PAO1 recombinant PBGS using 0.2 mM 5-ALA as substrate assessed as […] at 50 to 200 uM at pH 7.5 by buffer scan assay in presence of 1 mM MgCl2 and 1 to 1000 mM KCl.
In assay [2] the target is T1, Delta-aminolevulinic acid dehydratase (Escherichia coli (strain K12), UniProt P0ACB2).
T1 sequence (P0ACB2 whole entry): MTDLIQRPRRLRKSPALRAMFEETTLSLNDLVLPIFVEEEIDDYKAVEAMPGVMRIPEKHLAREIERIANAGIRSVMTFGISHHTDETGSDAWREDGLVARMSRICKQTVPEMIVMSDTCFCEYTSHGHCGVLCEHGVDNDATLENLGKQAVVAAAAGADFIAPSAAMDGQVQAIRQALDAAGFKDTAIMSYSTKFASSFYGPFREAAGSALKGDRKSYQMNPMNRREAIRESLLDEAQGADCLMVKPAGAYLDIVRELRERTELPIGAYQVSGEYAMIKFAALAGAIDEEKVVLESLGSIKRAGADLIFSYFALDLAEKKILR
Put plainly: Stimulation of Escherichia coli recombinant PBGS using 5-ALA as substrate. The gist of the method:
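E. coli PBGS at 200 nM subunit in 100 mM BTP-HCl pH 8.1 with 1 mM MgCl2, 10 μM ZnCl2, 5 mM DTT and 0.2 mM 5-ALA, 10 min at 36 °C. Porphobilinogen detected with Ehrlich's reagent. Activity normalized to control with 6.7% DMSO set at 100%. EC50 by log(agonist) vs response variable-slope fit.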

Assay [3] deals with T2, Delta-aminolevulinic acid dehydratase (Drosophila melanogaster, UniProt Q9VTV9).
T2 sequence (Q9VTV9 whole entry): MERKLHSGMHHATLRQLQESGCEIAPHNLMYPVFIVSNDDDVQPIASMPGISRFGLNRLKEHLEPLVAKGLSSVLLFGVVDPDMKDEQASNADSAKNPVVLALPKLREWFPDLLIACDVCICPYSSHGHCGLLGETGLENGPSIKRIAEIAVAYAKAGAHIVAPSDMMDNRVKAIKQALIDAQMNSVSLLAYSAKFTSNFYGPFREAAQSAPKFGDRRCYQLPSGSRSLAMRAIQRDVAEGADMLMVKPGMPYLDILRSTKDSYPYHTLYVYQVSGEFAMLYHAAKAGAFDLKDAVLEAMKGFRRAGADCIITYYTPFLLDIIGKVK
Put plainly: Inhibition of Drosophila melanogaster recombinant PBGS using 5-ALA as substrate.

Assay [4] concerns the target Delta-aminolevulinic acid dehydratase (Pseudomonas aeruginosa (strain ATCC 15692 / PAO1 / 1C / PRS 101 / LMG12228)) (UniProt Q59643). Kind of assay: Stimulation of Pseudomonas aeruginosa PAO1 recombinant PBGS assessed as stabilization of dimeric form at 8 to 2000 uM by nondenaturing PAGE analysis in presence of Mg2+ and K+. The gist of the method: (§1)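 PaPBGS (3 μg) preincubated 20 min at 37 °C in assay buffer with 1 mM Mg2+, 100 mM K+ and wALADin1, no 5-ALA. Run on 7.5% nondenaturing PAGE at 4 °C for 15–20 h. Coomassie for oligomer state; in-gel activity with 500 μM 5-ALA stained with Ehrlich's reagent.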

For assay [5] the target is unchanged. Put plainly: Stimulation of Pseudomonas aeruginosa PAO1 recombinant PBGS.
Assay [6] deals with T3, Delta-aminolevulinic acid dehydratase, chloroplastic (Pisum sativum) (UniProt P30124).
T3 sequence (whole entry): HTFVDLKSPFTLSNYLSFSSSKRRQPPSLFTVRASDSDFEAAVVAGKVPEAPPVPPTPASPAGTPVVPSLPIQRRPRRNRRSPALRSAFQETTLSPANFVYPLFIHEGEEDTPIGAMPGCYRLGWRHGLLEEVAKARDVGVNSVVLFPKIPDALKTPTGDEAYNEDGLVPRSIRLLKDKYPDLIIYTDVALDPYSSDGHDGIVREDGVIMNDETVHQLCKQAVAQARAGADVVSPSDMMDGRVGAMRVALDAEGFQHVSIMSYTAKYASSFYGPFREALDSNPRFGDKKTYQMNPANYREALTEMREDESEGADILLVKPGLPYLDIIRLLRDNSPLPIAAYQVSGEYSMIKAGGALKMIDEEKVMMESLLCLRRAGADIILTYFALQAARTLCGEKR
Kind of assay: Inhibition of Pisum sativum PBGS using 5-ALA as substrate at 8 to 2000 uM after 30 mins by nondenaturing PAGE analysis. The settings on record: Lathyrus oleraceus.

Assay [7] concerns the target Delta-aminolevulinic acid dehydratase (Pseudomonas aeruginosa (strain ATCC 15692 / PAO1 / 1C / PRS 101 / LMG12228)) (UniProt Q59643). Kind of assay: Inhibition of Pseudomonas aeruginosa PAO1 recombinant PBGS assessed as inhibition of octamer-inducing effect of K+ by nondenaturing PAGE analysis. The gist of the method: as §1
Assay [8] shares this target. Kind of assay: Stimulation of Pseudomonas aeruginosa PAO1 recombinant PBGS using 5-ALA as substrate at 10 to 1000 uM at pH 8 in presence of MgCl2 and KCl.
Assay [9] addresses T4, Delta-aminolevulinic acid dehydratase, chloroplastic (Pisum sativum, UniProt P30124).
T4 sequence (P30124 whole entry): T3 sequence (whole entry)
Put plainly: Inhibition of Pisum sativum PBGS using 5-ALA as substrate. The arrangement: species or system Lathyrus oleraceus. Summed up:
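Pea (P. sativum) PBGS at 300 nM subunit in 100 mM BTP-HCl pH 8.5 with 1 mM MgCl2, 5 mM DTT and 0.2 mM 5-ALA, 15 min at 36 °C. Porphobilinogen detected with Ehrlich's reagent. Activity normalized to 6.7% DMSO control as 100%. IC50 from variable-slope normalized-response fit.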

Chain of Delta-aminolevulinic acid dehydratase (Pseudomonas aeruginosa (strain ATCC 15692 / PAO1 / 1C / PRS 101 / LMG12228)) (Q59643 whole entry): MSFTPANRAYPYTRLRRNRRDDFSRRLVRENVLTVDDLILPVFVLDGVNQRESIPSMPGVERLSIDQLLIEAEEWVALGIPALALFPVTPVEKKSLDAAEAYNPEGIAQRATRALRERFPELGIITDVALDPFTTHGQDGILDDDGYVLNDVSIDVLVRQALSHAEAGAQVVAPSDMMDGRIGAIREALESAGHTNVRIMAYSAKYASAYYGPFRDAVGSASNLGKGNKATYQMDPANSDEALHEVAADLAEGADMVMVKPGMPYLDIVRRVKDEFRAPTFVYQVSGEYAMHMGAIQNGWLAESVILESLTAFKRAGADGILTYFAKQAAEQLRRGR

As for `O=C(O)c1ccc2c(c1)nc(CCNC(=O)c1cccs1)n2Cc1cccc(C(F)(F)F)c1`, the inhibition result in assay [1] was “inactive”. For the same molecule, the EC50 (in general, the midpoint of the concentration-response curve) in [2] was 60 µM. For the same molecule, the IC50 (as a rule, the concentration needed to halve the response being measured) in assay [3] was 1110 µM; in assay [9], 10.6 µM. Moreover, the outcome in assay [4] was inactive. Also, the Activity in [5] stood at 20%. Further, the inhibition result in [6] is “Active”. Besides, the inhibition result in assay [7] was “Dose-dependent effect”. For the same molecule, the result in [8] was Active.
